# Source: PubChem
# HCV core dimer = HCV core protein dimerization inhibition. inhibition, % at 5 µM. TR-FRET GST/Flag-core106 dimerization, 1536-well. actives 0.33% (n = 300,000);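 active = inhibition above the mean of all tested compounds plus 3 SD, set per screening campaign, cut at about 45% in these data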
#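 test system = GST/Flag-tagged HCV core106 proteins | probe or stimulus = Eu donor and XL665 acceptor anti-tag antibodies | times = compound-protein-antibody incubation 4 h at 22.5 °C | signal = TR-FRET, excitation 340 nm, emission 617 and 671 nm | measure = percent inhibition of core106 dimerization signal | controls = wells lacking GST-core106 and wells with excess unlabelled core106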
# GC-A act = GC-A (human) enzyme activation; HEK293 GC-A cells, cGMP TR-FRET, EC30 ANP; 0% at EC30 ANP, 100% saturating ANP; activation, % at 10 µM; actives 0.14% (n = 370,000); AID 1671463; in the data active = activation above about 40%
# ASAP1 inh = inhibitors of human ASAP1 ArfGAP activity; Q9ULH1; inhibition, % at 16.5 µM; AID 624377; ASAP1-stimulated ARF1 GTP hydrolysis, GDP FP detection; actives 0.19% (n = 360,000); in the data active = inhibition above about 25%;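 also: 0% = vehicle with enzyme and substrate and 100% = no enzyme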
# ARFGAP1 inh = rat ARFGAP1 inhibition. Q62848. Arfgap1-stimulated ARF1 GTP hydrolysis, GDP FP detection. inhibition, % at 16.5 µM. actives 0.26% (n = 360,000). AID 651572;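 active = inhibition above a per-plate limit, mean inhibition of low control wells plus 3 SD, cut at about 25% in these data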;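 also: 0% = DMSO wells with enzyme and 100% = wells lacking Arfgap1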
# Target sequence (Q62848 1-136 limits assumed): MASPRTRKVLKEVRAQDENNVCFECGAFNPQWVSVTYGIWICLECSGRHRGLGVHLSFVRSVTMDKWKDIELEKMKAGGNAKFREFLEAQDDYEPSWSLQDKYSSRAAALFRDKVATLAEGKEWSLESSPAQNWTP
#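 Material – truncated rat Arfgap1 GAP domain · Buffer or medium – HEPES-based buffer, pH 7.5 · Reagent – human ARF1(Δ1-17)-GTP substrate · Dosing – 16.5 µM single point, 1.26% DMSO · Schedule – GTP hydrolysis reaction 2 h at 25 °C · Technique – GDP detection by fluorescence polarization · Benchmarks – No-Arfgap1 wells (100%) versus DMSO full-reaction wells (0%) · Repeats – single replicate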
# NPR2 activator = GC-B (human) receptor activation; P20594; HEK293-GC-B cells, CNP EC30, cGMP TR-FRET; 0% at EC30 CNP, 100% saturating CNP; activation, % at 10 µM; actives 0.11% (n = 370,000);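 active = activation at 10 µM reaching about 35% in either raw or pattern-adjusted values, limit read from the data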
# CTSL1 counter = blocks F. hepatica cathepsin L1 in PFM18AAP counter-screen. actives 0.49% (n = 300,000). inhibition, % at 5.96 µM. recombinant F. hepatica cathepsin L1, Z-Leu-Arg-MCA fluorescence;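 active = inhibition above the mean of all tested compounds plus 3 SD, set per screening campaign, cut at about 17% in these data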;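 also: 0% = plate median of test compound wells and 100% = 1 µM Z-Phe-Ala-diazomethylketone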
# ASAP1 GAP conf = ASAP1 inhibition confirmed | shares compounds with ASAP1 inh | ASAP1-stimulated Arf1 GTPase, GDP fluorescence polarization | inhibition, % at 16.5 µM | actives 37% (n = 620) | AID 624431;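 active = mean inhibition over triplicates exceeds the hit threshold derived for the earlier primary screening run, cut at about 25% in these data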
# ARFGAP1 confirm = confirmation of rat ARFGAP1 inhibitors. shares compounds with ARFGAP1 inh. ARFGAP1-stimulated ARF1 GTP hydrolysis, GDP tracer FP. inhibition, % at 16.5 µM. actives 30% (n = 890). AID 651608;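 active = average inhibition over triplicates above the hit cutoff set in the earlier primary screen, cut at about 25% in these data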;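 also: 0% = Arfgap1 plus ARF1-GTP with DMSO and 100% = wells lacking Arfgap1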
# Target sequence (Q62848 whole entry, looked up): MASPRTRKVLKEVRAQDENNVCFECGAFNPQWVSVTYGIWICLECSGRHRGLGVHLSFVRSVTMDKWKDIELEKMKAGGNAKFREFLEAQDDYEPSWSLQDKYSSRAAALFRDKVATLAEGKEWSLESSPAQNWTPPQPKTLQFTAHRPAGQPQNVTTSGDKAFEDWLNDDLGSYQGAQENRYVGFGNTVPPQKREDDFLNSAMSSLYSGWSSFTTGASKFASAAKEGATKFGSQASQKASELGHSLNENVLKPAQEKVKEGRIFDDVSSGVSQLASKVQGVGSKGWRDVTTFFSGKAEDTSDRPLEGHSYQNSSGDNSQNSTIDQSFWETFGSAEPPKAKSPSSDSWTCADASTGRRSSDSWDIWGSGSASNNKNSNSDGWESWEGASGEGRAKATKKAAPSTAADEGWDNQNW
# * marks the source's active call; other numbers are inactive results; / = not tested or not shown; ! = repeats disagree. Sampled rows, rich in hits. Any-hit rate of the full collection: about 1.2%.
SMILES,HCV core dimer,GC-A act,ASAP1 inh,ARFGAP1 inh,NPR2 activator,CTSL1 counter,ASAP1 GAP conf,ARFGAP1 confirm
O=C(Nc1ccccc1)NC1CCN(CCCN2C(=O)c3ccccc3C2=O)CC1,-6.4,-1.6,7.2,-1.2,2.6,-1.6,/,/
COC(=O)CSc1nnc2n(-c3ccc(OC)cc3)c(=O)c3c4c(sc3n12)CCCCC4,5.1,7.9,39.0*,62.1*,9.7,3.3,42.1*,74.6*
CCCCNc1nc2ccccc2n1CC(=O)N1CCc2ccccc2C1,-0.1,-4.2,5.7,47.3*,2.7,-4.4,/,4.2
O=c1c(Cl)c(N/N=C/c2ccc(Br)cc2)cnn1-c1ccccc1,10.2,-0.4,42.2*,43.7*,3.1,3.4,32.5*,64.6*
COc1ccc(/C=N\NC(=O)c2ccc([N+](=O)[O-])cc2)cc1COc1c(F)c(F)cc(F)c1F,/,2.2,51.7*,81.6*,-4.1,/,58.4*,98.8*
CCN1CCN(Cc2ccc(NC(=O)c3cccc(-c4ccc5nc(NC(=O)C6CC6)sc5n4)c3)cc2C(F)(F)F)CC1,/,2.1,27.4*,57.0*,-1.1,/,40.2*,50.6*
Cc1ccc(C2(C)NC(=O)N(CC(=O)NC(=O)NC(C)C)C2=O)cc1 (stereo not given),-4.1,-0.8,-12.4,29.8*,-2.1,0.9,/,-5.8
CN(C)CCNC(=O)c1cccc(-c2cnc3c(NC=O)cc(/C=C/c4ccccc4)cn23)c1,/,-0.7,42.0*,34.5*,6.5,/,36.7*,44.7*
COC(=O)c1cc(-c2ccc(C)o2)nc2ccccc12,13.7,8.5,-2.8,-9.6,5.8,1.5,/,/
CCOC(=O)N1CCN(C(=O)CSCC(=O)Nc2nc(-c3ccc(OC)cc3)cs2)CC1,3.4,-2.1,10.0,-5.5,2.1,-2.8,/,/
N#Cc1c(NC(=O)c2ccc(Br)o2)n(-c2ccccc2)c2nc3ccccc3nc12,21.4,2.6,41.5*,27.4*,-2.6,11.4,20.5,-1.4
N#CC1C(=O)Nc2cccnc21 (stereo not given),/,-4.5,30.2*,28.5*,2.6,/,1.2,-2.1
COc1cccc2sc(Nc3nc(-c4ccncc4)cs3)nc12,10.9,-17.6,3.6,2.2,-14.9,-1.9,/,/
[O-]/C(=C(\C(=S)Nc1cccc2ccccc12)[n+]1ccccc1)c1ccc(Cl)s1,26.5,-7.5,-3.2,8.0,-5.2,1.1,/,/
C[C@@H]1CCCCO[C@@H](CN(C)Cc2ccc(C(=O)O)cc2)[C@@H](C)CN([C@H](C)CO)C(=O)c2cc(NS(C)(=O)=O)ccc2O1,/,3.2,15.8,14.8,0.2,/,/,/
COc1ccc(OC)c(C=NNC(=O)NN=Cc2cc(OC)ccc2OC)c1,/,9.5,42.4*,56.9*,2.3,/,96.2*,92.4*
Cn1c(=O)cc(SCC(=O)NCCCN2CCN(c3ccc(F)cc3)CC2)c2ccccc21,5.4,-8.4,0.7,37.6*,2.3,2.9,/,7.8
Cc1cccnc1Nc1nc(-c2ccc(O)cc2O)cs1,-17.6,0.9,21.1,33.7*,-8.2,0.6,/,17.6
CC(=O)Nc1ccc(NC(=O)CSc2ccc(-c3ccc(-n4ccnc4)cc3)nn2)cc1,5.1,2.4,65.9*,25.4*,-1.8,-0.3,70.6*,72.3*
COc1ccc(COC(=O)C2=C(C)NC(=O)NC2c2ccc(O)c(OC)c2)cc1 (stereo not given),2.0,0.9,2.8,1.2,2.5,1.1,/,/
Oc1ccccc1/C=N/NC1=NCCCCC1,5.0,2.2,8.6,-5.7,10.1,-0.5,/,/
COc1ccc(/C=C2\SC(=O)N(CCNC(=O)C3CSC4(C)CCC(=O)N34)C2=O)cc1 (stereo not given),1.0,-1.6,17.5,-3.2,-3.1,3.6,/,/
Cc1cccc(N(C)S(=O)(=O)c2c[nH]c3ccc([N+](=O)[O-])cc23)c1,3.5,-12.9,9.8,26.1*,-4.5,6.1,/,5.0
Cc1ccc(SCCNC(=O)/C=C/c2cccc([N+](=O)[O-])c2)cc1,6.7,0.0,1.2,10.2,4.1,4.4,/,/
CC(C)(C)NC(=O)CN1CCN(C(=O)CCl)CC1,-1.0,1.3,-1.3,24.8*,3.0,-2.1,/,-1.1
SMILES,HCV core dimer,GC-A act,ASAP1 inh,ARFGAP1 inh,NPR2 activator,CTSL1 counter,ASAP1 GAP conf,ARFGAP1 confirm
Cc1nc2c(-c3ccc(Cl)cc3)cnn2c(N)c1-c1ccc(F)cc1,4.6,-38.4,22.7,-6.2,-13.6,0.7,/,/
CCOc1ccc(-c2nc(CSCC(=O)NCCCN3CCCC3=O)c(C)o2)cc1,-3.0,0.3,2.6,10.0,-1.3,-2.9,/,/
COc1ccc(NC(=O)c2cccc3c(-c4cccnc4)coc23)cc1,/,-3.5,32.5*,26.1*,-3.2,/,17.7,14.4
O=C(N[C@H](Cc1ccccc1)C(=O)N1CCN(C(=O)N2CCCCC2)CC1)[C@H]1O[C@@H](n2ccc(=O)[nH]c2=O)[C@H](O)[C@@H]1O,/,0.8,-1.5,1.6,4.5,/,/,/
COc1ccc(NC(=O)N2CCN(c3nc(-c4cccc(OC)c4)cs3)CC2)cc1,-0.1,4.3,7.5,-0.8,6.5,0.5,/,/
CCC(=O)N1CCN=C1SCc1ccccc1Cl,5.6,3.1,3.2,28.6*,2.0,2.8,/,3.2
O=C(NN=Cc1ccc2c(c1)OCO2)NN=Cc1ccc2c(c1)OCO2,/,-3.5,33.9*,30.7*,5.8,/,71.6*,61.5*
COc1cc2c3nnc(-c4ccc(F)cc4)c-3cn(Cc3ccccc3)c2cc1OC,12.3,7.3,79.3*,36.2*,-1.4,3.9,59.8*,29.2*
CCOc1ccc(C(=O)C(c2ccccc2)N2CCOCC2)cc1 (stereo not given),0.8,-1.2,0.2,-10.3,2.0,2.6,/,/
COc1ccccc1NC(=O)CCSc1nnc(-c2ccncc2)o1,-1.6,-4.1,7.1,13.4,-6.5,1.1,/,/
CN1\C(=C/C=C/C=C/C=[N+](C)C)C(C)(C)c2ccccc21,/,-10.8,54.9*,46.7*,-11.2,/,41.4*,37.4*
CCC(C)[C@H](NC(=O)OC(C)(C)C)C(=O)N/N=C/c1ccc2cc(OC)ccc2n1 (stereo not given in full),3.1,-6.1,-14.8,3.1,-1.5,3.4,/,/
COc1ccc(/C=C2\Oc3cc(OCC(N)=O)ccc3C2=O)cc1OC,-0.4,6.2,34.8*,32.0*,2.7,3.1,47.0*,45.2*
COc1ccc(CCN2CC(C(=O)OC(C)C(=O)Nc3cccc(Cl)c3)CC2=O)cc1OC (stereo not given),/,-5.0,12.9,11.9,-3.2,/,/,/
COc1cc(-c2coc3c(C(=O)NCc4ccc(OC)c(OC)c4)cccc23)ccc1O,/,0.7,19.5,7.8,3.2,/,/,/
